Test results reported in ChEMBL document CHEMBL3822397, “Synthesis and bioevaluation of novel benzodipyranone derivatives as P-glycoprotein inhibitors for multidrug resistance reversal agents” (Eur J Med Chem, 2016).
Calls of active or inactive are those of the source. The calls are words filed in the database; no cut-off is given here.

Legend:
[1] = target: T1, ATP-dependent translocase ABCB1 (Homo sapiens, UniProt P08183); assay: Inhibition of full length human ABCB1 expressed in Flp-In-293 cells assessed as potentiation of paclitaxel-induced cytotoxicity at 10 uM after 72 hrs by SRB assay relative to control; format: cell-based
[2] = target: T1, ATP-dependent translocase ABCB1; assay: Inhibition of full length human ABCB1 expressed in Flp-In-293 cells assessed as potentiation of doxorubicin-induced cytotoxicity at 10 uM after 72 hrs by SRB assay relative to control; format: cell-based
HEK293 [3] = assay: Potentiation of vincristine-induced cytotoxicity in Flp-In-293 cells assessed as reduction in vincristine IC50 at 10 uM after 72 hrs by SRB assay relative to control; format: functional, Homo sapiens
[4] = target: T1, ATP-dependent translocase ABCB1; assay: Inhibition of full length human ABCB1 expressed in Flp-In-293 cells assessed as potentiation of paclitaxel-induced cytotoxicity at 8 uM after 72 hrs by SRB assay relative to control; format: cell-based
[5] = target: T1, ATP-dependent translocase ABCB1; assay: Inhibition of full length human ABCB1 expressed in Flp-In-293 cells at 2.5 uM incubated for 30 mins by calcein-AM uptake assay relative to control; format: cell-based; conditions: 0.5 h
[6] = target: T1, ATP-dependent translocase ABCB1; assay: Inhibition of full length human ABCB1 expressed in Flp-In-293 cells assessed as potentiation of vincristine-induced cytotoxicity at 8 uM after 72 hrs by SRB assay relative to control; format: cell-based
HEK293 [7] = assay: Potentiation of vincristine-induced cytotoxicity in Flp-In-293 cells assessed as reduction in vincristine IC50 at 8 uM after 72 hrs by SRB assay relative to control; format: functional, Homo sapiens
HEK293 [8] = assay: Potentiation of doxorubicin-induced cytotoxicity in Flp-In-293 cells assessed as reduction in doxorubicin IC50 at 10 uM after 72 hrs by SRB assay relative to control; format: functional, Homo sapiens
[9] = target: T1, ATP-dependent translocase ABCB1; assay: Inhibition of full length human ABCB1 expressed in Flp-In-293 cells at 5 uM incubated for 30 mins by calcein-AM uptake assay relative to control; format: cell-based; conditions: 0.5 h
HEK293 [10] = assay: Potentiation of doxorubicin-induced cytotoxicity in Flp-In-293 cells assessed as reduction in doxorubicin IC50 at 8 uM after 72 hrs by SRB assay relative to control; format: functional, Homo sapiens
HEK293 [11] = assay: Downregulation of ABCB1 mRNA expression in Flp-In-293 cells transfected with full length human ABCB1 at 5 uM after 72 hrs by RT-PCR analysis; format: functional, cell-based
In short: (§1)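 ABCB1 mRNA measured after treating ABCB1/Flp-In-293 cells with test compounds for 72 hr. Data given as mean ± SE of three experiments, each in triplicate.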

[12] = target: T1, ATP-dependent translocase ABCB1; assay: Inhibition of full length human ABCB1 expressed in Flp-In-293 cells assessed as potentiation of vincristine-induced cytotoxicity at 10 uM after 72 hrs by SRB assay relative to control; format: cell-based
HEK293 [13] = assay: Potentiation of paclitaxel-induced cytotoxicity in Flp-In-293 cells assessed as reduction in paclitaxel IC50 at 10 uM after 72 hrs by SRB assay relative to control; format: functional, Homo sapiens
[14] = target: T1, ATP-dependent translocase ABCB1; assay: Inhibition of full length human ABCB1 expressed in Flp-In-293 cells assessed as potentiation of doxorubicin-induced cytotoxicity at 8 uM after 72 hrs by SRB assay relative to control; format: cell-based
HEK293 [15] = assay: Potentiation of paclitaxel-induced cytotoxicity in Flp-In-293 cells assessed as reduction in paclitaxel IC50 at 8 uM after 72 hrs by SRB assay relative to control; format: functional, Homo sapiens
HEK293 [16] = assay: Effect on ABCB1 mRNA expression in Flp-In-293 cells at 5 uM after 72 hrs by RT-PCR analysis; format: ADME, cell-based; conditions: human, flp-in-293, 72 h; in short: as §1
[17] = target: T1, ATP-dependent translocase ABCB1; assay: Inhibition of ABCB1 in human KBVIN cells assessed as potentiation of vincristine-induced cytotoxicity at 10 uM after 72 hrs by SRB assay relative to control; format: cell-based
[18] = Potentiation of vincristine-induced cytotoxicity in human HeLaS3 assessed as reduction in vincristine IC50 at 8 uM after 72 hrs by SRB assay relative to control; format: functional, HeLa S3
[19] = Potentiation of vincristine-induced cytotoxicity in human HeLaS3 assessed as reduction in vincristine IC50 at 10 uM after 72 hrs by SRB assay relative to control; format: functional, HeLa S3
[20] = Potentiation of paclitaxel-induced cytotoxicity in human HeLaS3 assessed as reduction in paclitaxel IC50 at 8 uM after 72 hrs by SRB assay relative to control; format: functional, HeLa S3
[21] = target: T1, ATP-dependent translocase ABCB1; assay: Inhibition of ABCB1 in human KBVIN cells assessed as potentiation of paclitaxel-induced cytotoxicity at 10 uM after 72 hrs by SRB assay relative to control; format: cell-based
[22] = target: T1, ATP-dependent translocase ABCB1; assay: Inhibition of ABCB1 in human KBVIN cells assessed as potentiation of paclitaxel-induced cytotoxicity at 8 uM after 72 hrs by SRB assay relative to control; format: cell-based
[23] = Potentiation of paclitaxel-induced cytotoxicity in human HeLaS3 assessed as reduction in paclitaxel IC50 at 10 uM after 72 hrs by SRB assay relative to control; format: functional, HeLa S3
[24] = target: T1, ATP-dependent translocase ABCB1; assay: Inhibition of ABCB1 in human KBVIN cells assessed as potentiation of vincristine-induced cytotoxicity at 8 uM after 72 hrs by SRB assay relative to control; format: cell-based

T1 sequence (P08183 whole entry): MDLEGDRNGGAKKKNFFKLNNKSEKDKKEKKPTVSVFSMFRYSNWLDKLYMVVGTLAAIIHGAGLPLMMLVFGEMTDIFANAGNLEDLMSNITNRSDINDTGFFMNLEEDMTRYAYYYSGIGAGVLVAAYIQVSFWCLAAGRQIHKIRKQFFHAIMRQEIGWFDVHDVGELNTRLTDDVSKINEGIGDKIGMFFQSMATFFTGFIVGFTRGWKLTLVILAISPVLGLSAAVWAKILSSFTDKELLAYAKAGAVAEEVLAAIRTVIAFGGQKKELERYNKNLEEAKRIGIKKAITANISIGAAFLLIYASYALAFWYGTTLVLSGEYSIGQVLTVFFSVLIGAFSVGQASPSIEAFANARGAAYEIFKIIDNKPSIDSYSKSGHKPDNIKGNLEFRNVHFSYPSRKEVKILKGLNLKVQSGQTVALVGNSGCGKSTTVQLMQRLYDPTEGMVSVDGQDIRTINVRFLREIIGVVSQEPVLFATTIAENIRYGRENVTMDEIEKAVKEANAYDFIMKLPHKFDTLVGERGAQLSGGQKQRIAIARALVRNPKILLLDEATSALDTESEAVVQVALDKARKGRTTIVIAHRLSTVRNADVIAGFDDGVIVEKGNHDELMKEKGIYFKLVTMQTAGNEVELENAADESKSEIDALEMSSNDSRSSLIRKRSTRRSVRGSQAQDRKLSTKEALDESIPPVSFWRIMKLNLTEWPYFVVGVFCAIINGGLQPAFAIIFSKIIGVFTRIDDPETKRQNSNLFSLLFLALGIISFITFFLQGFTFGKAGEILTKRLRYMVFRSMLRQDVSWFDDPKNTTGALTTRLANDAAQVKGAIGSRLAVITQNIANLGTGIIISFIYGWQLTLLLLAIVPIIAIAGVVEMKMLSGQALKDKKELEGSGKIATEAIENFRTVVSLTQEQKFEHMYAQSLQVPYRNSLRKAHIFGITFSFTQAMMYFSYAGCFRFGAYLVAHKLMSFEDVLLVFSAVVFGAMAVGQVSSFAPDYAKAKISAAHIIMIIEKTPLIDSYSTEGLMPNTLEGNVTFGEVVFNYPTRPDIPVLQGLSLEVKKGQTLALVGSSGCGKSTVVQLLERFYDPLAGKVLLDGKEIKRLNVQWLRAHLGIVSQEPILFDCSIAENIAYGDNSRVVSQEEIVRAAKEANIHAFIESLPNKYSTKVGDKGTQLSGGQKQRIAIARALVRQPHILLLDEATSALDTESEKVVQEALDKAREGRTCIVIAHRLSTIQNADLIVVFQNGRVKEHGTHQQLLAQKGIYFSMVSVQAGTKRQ

Structure (SMILES)	fold change (FC) [1]	fold change (FC) [2]	fold change (FC) (HEK293 [3])	fold change (FC) [4]	fold change (FC) [5]	fold change (FC) [6]	fold change (FC) (HEK293 [7])	fold change (FC) (HEK293 [8])	fold change (FC) [9]	fold change (FC) (HEK293 [10])	Activity (HEK293 [11])	fold change (FC) [12]	fold change (FC) (HEK293 [13])	fold change (FC) [14]	fold change (FC) (HEK293 [15])	also measured
COc1ccc(-c2coc3c(c(O)cc4occ(-c5ccc(OC)c(OC)c5)c(=O)c43)c2=O)cc1OC	9.5	1.5	8.2	8.8	1.45	4.1	7.8	1.3	1.64	1.2	Active	9.7	1.3	1.5	1	–
COc1ccc(-c2coc3c(c(O)cc4occ(-c5ccc(OC)cc5)c(=O)c43)c2=O)cc1	8.2	1.7	7.1	2.1	1.54	1.4	6.6	2.1	1.84	0.9	inactive	1.6	4.2	1.6	2.7	Activity (HEK293 [16]): Non-toxic
Cc1cccc(-c2coc3c(c(O)cc4occ(-c5cccc(C)c5)c(=O)c43)c2=O)c1	16.1	1.6	9.1	10.8	1.58	15.6	7.8	1.6	2.05	1.2	Active	21	1.8	1.4	1.5	fold change (FC) [17]: 29.7; fold change (FC) [18]: 4.7; fold change (FC) [19]: 8.8; fold change (FC) [20]: 1.1; fold change (FC) [21]: 23.1; fold change (FC) [22]: 19; fold change (FC) [23]: 1.4; fold change (FC) [24]: 7.4
O=c1c(-c2ccc(OC(F)(F)F)cc2)coc2cc3occ(-c4ccc(OC(F)(F)F)cc4)c(=O)c3c(O)c12	–	–	–	–	0.62	–	–	–	0.63	–	–	–	–	–	–	–
Cc1ccc(-c2coc3cc4occ(-c5ccc(C)cc5)c(=O)c4c(O)c3c2=O)cc1	–	–	–	–	1.62	–	–	–	1.81	–	–	–	–	–	–	–
COc1ccc(-c2coc3cc4occ(-c5ccc(OC)c(OC)c5)c(=O)c4c(O)c3c2=O)cc1OC	–	–	–	–	0.81	–	–	–	0.86	–	–	–	–	–	–	–
